Data reported in paper PMC3286645 (Carbohydrate Research, 2011).
Read-outs that look alike come from different tables or passages of the source.

Assays:
Hs27 cells = test: MTS cell viability assay in Hs27 cells; assay type: cell-based
[1] = Thermogravimetric analysis; assay type: physicochemical; settings: TGA; for Temperature of solvent loss: 10 °C/min under nitrogen; for Number of water molecules: from weight loss; for Percent weight loss: solvent loss
In short: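 Instrument calibrated with indium and aluminum. 2.5 mg to 4.5 mg of each test compound in an alumina crucible, heated from 25 °C to 200 °C at 10 °C/min under nitrogen flowing at 2 mL/min; weight loss recorded against temperature.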

HaCaT cells = test: MTS cell viability assay in HaCaT cells; assay type: cell-based, human
Jurkat cells [2] = test: MTS cell viability assay in Jurkat cells; assay type: cell-based
[3] = Differential scanning calorimetry; assay type: physicochemical; settings: DSC; for Mp (transition from solid crystalline phase to liquid crystalline phase): first phase transition; for Cp (clearing point): liquid crystalline phase to liquid melt phase
In short: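 Dry test compounds kept under vacuum against moisture uptake; 1.0 to 1.5 mg weighed into Tzero aluminum pans sealed with hermetic lids, empty sealed pan as reference. Instrument calibrated with indium for temperature and enthalpy. Scanned 20°C to 250°C at 2.5°C/min; phase transitions taken from the thermograms.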

[4] = cited from earlier work
[5] = Solubility of stock solutions in DMSO and in cell culture medium; assay type: physicochemical; settings: 100 mM stock solution in dimethyl sulfoxide
In short: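 Test compounds and the octylthioglucoside reference were each made up as 100 mM stocks in DMSO. Solubility was judged by eye. An aliquot of each stock was added to cell culture medium, vortexed for 5 sec, centrifuged at 1,400 rpm for 1 min, and checked for precipitate. Stocks that precipitated were diluted further before cytotoxicity testing.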

Jurkat cells [6] = test: Apoptosis assay; assay type: cell-based
[7] = Hs27 cells, MTS assay, 20 h exposure
[8] = HaCaT cells, MTS assay, 20 h exposure
[9] = Jurkat cells, MTS assay, 20 h exposure

| Compound | toxicity (cell viability) in words (Hs27 cells; [7]) | Decomposition Temperature [1] | Temperature of solvent loss [1] | Number of water molecules [1] | Percent weight loss [1] | toxicity (cell viability) in words (Jurkat cells [2]; [9]) | also measured |
| --- | --- | --- | --- | --- | --- | --- | --- |
| CCCCCCCCO[C@@H]1OC[C@@H](O)[C@H](O)[C@H]1O [Compound 9b, Octyl β-D-xylopyranoside] | moderate toxicity | 267.1 ± 9.15 °C | 85.32 ± 0.55 °C | 0.5 | 2.35±0.91% | moderate toxicity | toxicity (cell viability) in words (HaCaT cells; [8]): moderate toxicity; Mp (transition from solid crystalline phase to liquid crystalline phase) [3]: 72.5 °C; Cp (clearing point) [3]: 99.4 °C; Cp (clearing point) ([4]; reported previously ref 23): 96.9 °C; Mp (transition from solid crystalline phase to liquid crystalline phase) ([4]; reported previously ref 23): 64.5 °C; Cp (clearing point) ([4]; reported previously ref 24): 103.3 °C; Mp (transition from solid crystalline phase to liquid crystalline phase) ([4]; reported previously ref 24): 67.5 °C |
| CCCCCCCCCCCCCCCCO[C@@H]1OC[C@@H](O)[C@H](O)[C@H]1O [Compound 9f, Hexadecyl β-D-xylopyranoside] |  |  | 103.4 ± 1.95 °C | 0.3 | 1.24±0.49% |  |  |
| CCCCCCCCS[C@@H]1O[C@H](CO)[C@@H](O)[C@H](O)[C@H]1O [OTG, octylthioglucoside, reference compound] | moderate toxicity |  |  |  |  | moderate toxicity | solubility in DMSO [5]: readily soluble |
| CCCCCCCCCCCCO[C@@H]1OC[C@@H](O)[C@H](O)[C@H]1O [Compound 9d, Dodecyl β-D-xylopyranoside] |  | 290.4 ± 10.5 °C | 86.35 ± 0.98 °C | 0.3 | 1.56±0.09% |  |  |
| CCCCCCO[C@@H]1OC[C@@H](O)[C@H](O)[C@H]1O [Compound 9a, Hexyl β-D-xylopyranoside] |  | 262.8 ± 4.34 °C | 81.74 ± 0.41 °C | 0.4 | 2.50±0.66% |  |  |
| O[C@@H]1[C@@H](O)[C@H](OCCC(F)(F)C(F)(F)C(F)(F)C(F)(F)C(F)(F)C(F)(F)F)OC[C@H]1O [Compound 9g, 3,3,4,4,5,5,6,6,7,7,8,8,8-Tridecafluorooctyl β-D-xylopyranoside] |  |  | 50.57 ± 1.64 °C | 0.9 | 2.64±0.83% |  | toxicity (cell viability) in words (Hs27 cells): moderate toxicity; toxicity (cell viability) in words (HaCaT cells): moderate toxicity; toxicity (cell viability) in words (Jurkat cells [2]): moderate toxicity; mode of cell death (Jurkat cells [6]): apoptosis and not necrosis; Mp (transition from solid crystalline phase to liquid crystalline phase) [3]: 105.1 °C; Cp (clearing point) [3]: 147.0 °C |
| CCCCCCCCCCO[C@@H]1OC[C@@H](O)[C@H](O)[C@H]1O [Compound 9c, Decyl β-D-xylopyranoside] | moderate toxicity | 277.2 ± 11.5 °C | 96.63 ± 0.44 °C | 0.5 | 2.69±0.07% | moderate toxicity | toxicity (cell viability) in words (HaCaT cells; [8]): moderate toxicity |
| CCCCCCCCCCCCCCO[C@@H]1OC[C@@H](O)[C@H](O)[C@H]1O [Compound 9e, Tetradecyl β-D-xylopyranoside] |  | 294.8 ± 7.15 °C | 100.1 ± 2.93 °C | 0.5 | 1.87±1.08% |  |  |
